Measurements published in ChEMBL document CHEMBL1150592, “New antimicrobial cycloartane triterpenes from Acalypha communis” (2002).
≈ marks a conversion by molar mass, not a printed value. Calls of active or inactive are those of the source. The calls are words filed in the database; no cut-off is given here.

Experiments:
[1] = tested on: Staphylococcus aureus; experiment: Antimicrobial activity against Staphylococcus aureus 375 after 18 to 20 hrs by standard broth microdilution method; type: functional
Summary of the method: (§1)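 Broth microdilution in polystyrene plates. Each well held 0.1 mL of broth medium with drug at 0.03–128 μg/mL and received 5 μL of overnight broth culture adjusted to 1 × 10⁷ to 5 × 10⁷ CFU/ml. Plates were incubated 18–20 h at 37 °C. MIC was the lowest concentration with no visible turbidity. Strains came from a laboratory collection.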

[2] = tested on: Staphylococcus aureus; experiment: Antimicrobial activity against Staphylococcus aureus Smith infected in CD1 mouse at 64 mg/kg after 7 days; type: functional, organism-based; parameters: dose 64 mg/kg
Summary of the method: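 Female CD-1 mice weighing 20 ± 2 g were infected intraperitoneally with bacteria suspended in broth or in about 5% mucin, at an inoculum lethal to 95–100% of untreated mice within 48 h. A single drug dose was given 0.5 h after infection. Survival was scored at day 7, using five animals per dose level and three or four separate tests pooled.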

[3] = tested on: Escherichia coli; experiment: Antimicrobial activity against Escherichia coli imp 389 after 18 to 20 hrs by standard broth microdilution method; type: functional; summary of the method: as §1
[4] = tested on: Bacillus subtilis; experiment: Antimicrobial activity against Bacillus subtilis PY79 after 18 to 20 hrs by standard broth microdilution method; type: functional; summary of the method: as §1
[5] = tested on: Staphylococcus aureus; experiment: Antimicrobial activity against methicillin-resistant Staphylococcus aureus 310 after 18 to 20 hrs by standard broth microdilution method; type: functional
Summary of the method: (§2)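 Broth microdilution: 5 μL overnight culture (1 × 10⁷ to 5 × 10⁷ CFU/ml) added to 0.1 mL broth containing drug at 0.03–128 μg/mL. Incubated 18–20 h at 37 °C. MIC = lowest concentration preventing visual turbidity. Strains from an in-house laboratory collection.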

[6] = tested on: Enterococcus faecium; experiment: Antimicrobial activity against vancomycin-resistant Enterococcus faecium 379 after 18 to 20 hrs by standard broth microdilution method; type: functional; summary of the method: as §2
[7] = tested on: Staphylococcus aureus; experiment: Antimicrobial activity against Staphylococcus aureus Smith infected in CD1 mouse after 7 days; type: functional; conditions: 168 h
Summary of the method: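 Female CD-1 mice (20 ± 2 g) infected intraperitoneally with bacteria in broth or ~5% mucin, inoculum lethal to 95–100% of untreated mice within 48 h. Single dose given 0.5 h post-infection. Seven-day survival from three or four tests (five dose levels, five mice per level) pooled; ED50 by probit analysis.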

SMILES | MIC [1] [µg/mL] | ED50 [2] | MIC [3] [µg/mL] | MIC [4] [µg/mL] | MIC [5] [µg/mL] | MIC [6] [µg/mL] | ED50 [7] [mg/kg]
C=C(CC[C@@H](C)[C@H]1[C@@H](O)C[C@@]2(C)[C@@H]3[C@@H](O)C[C@H]4[C@](C)(C(=O)O)[C@@H](O)CC[C@@]45C[C@@]35CC[C@]12C)C(C)C | 16 (≈ 31.8 µM) | inactive | > 128 | 16 (≈ 31.8 µM) | > 128 | 8 (≈ 15.9 µM) | –
CC(C)=CCC[C@@H](C)[C@H]1C[C@H](O)[C@@]2(C)[C@@H]3CC[C@H]4[C@](C)(C(=O)O)[C@@H](O)C[C@H](O)[C@@]45C[C@@]35CC[C@]12C | 32 (≈ 65.5 µM) | – | > 128 | 64 (≈ 131 µM) | 128 (≈ 262 µM) | 32 (≈ 65.5 µM) | –
CC1(C)S[C@@H]2[C@H](NC(=O)Cc3ccccc3)C(=O)N2[C@H]1C(=O)O [PENICILLIN G] | 0.06 (≈ 0.179 µM) | – | 2 (≈ 5.98 µM) | 8 (≈ 23.9 µM) | 128 (≈ 383 µM) | 128 (≈ 383 µM) | –
CC(C)=CCC[C@@H](C)[C@H]1[C@H](O)C[C@@]2(C)[C@@H]3CC[C@H]4[C@](C)(C(=O)O)[C@@H](O)C[C@H](O)[C@@]45C[C@@]35CC[C@]12C | 32 (≈ 65.5 µM) | – | 64 (≈ 131 µM) | 32 (≈ 65.5 µM) | 64 (≈ 131 µM) | 8 (≈ 16.4 µM) | –
CN[C@H](CC(C)C)C(=O)N[C@H]1C(=O)N[C@@H](CC(N)=O)C(=O)N[C@H]2C(=O)N[C@H]3C(=O)N[C@H](C(=O)N[C@H](C(=O)O)c4cc(O)cc(O)c4-c4cc3ccc4O)[C@H](O)c3ccc(c(Cl)c3)Oc3cc2cc(c3O[C@@H]2O[C@H](CO)[C@@H](O)[C@H](O)[C@H]2O[C@H]2C[C@](C)(N)[C@H](O)[C@H](C)O2)Oc2ccc(cc2Cl)[C@H]1O [VANCOMYCIN] | – | – | – | – | – | – | 1
